Bioassay records (PubChem BioAssay)
TAAR1 ag – agonists of human TAAR1. CHO RD-HGA16 TAAR1, Fluo-8 calcium fluorescence; vehicle wells 0%, saturating PEA agonist 100%. activation, % at 3 µM. 360,000 tested, 0.99% active. Q96RJ0;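 active means activation above the mean activation of all test compounds in the run plus 3 SD, cut at about 38% in these data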
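Assay system – CHO-derived RD-HGA16 cells with stable Gα16 and human TAAR1 · Compound dosing – one-point dosing at 3 µM (nominal) · Incubation – 17-24 h seeding, 75 min 37 °C dye, 30 min RT · Measured by – kinetic Fluo-8 calcium fluorescence · Control set – DMSO vehicle as 0%, PEA at EC100 as 100% · Repeats – single well for each compound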
TAAR1 antagonist – human TAAR1 antagonism | 360,000 tested, 1.5% active | Q96RJ0 | AID 624466 | CHO RD-HGA16 TAAR1, Fluo-8 calcium fluorescence, antagonist | inhibition, % at 3 µM;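 active means inhibition above a per-plate cutoff, the mean inhibition of test compounds on that plate plus 3 SD, cut at about 49% in these data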;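 further: 0% = DMSO plus EC80 beta-PEA response and 100% = DMSO alone without agonist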
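Test system: hTAAR1-expressing CHO RD-HGA16 cells, Gα16-coupled; Probe or stimulus: EC80 β-phenethylamine stimulus; Compound dosing: single nominal final test compound concentration of 3 µM; Timing: 140 s kinetic read after compound, 140 s after agonist; Signal: Fluo-8 calcium-sensitive fluorescence; Measure: % inhibition of agonist calcium response; Controls: DMSO and EC80 PEA controls.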
OX1R antag-1 – human HCRTR1 antagonism; CHO/OX1R cells, Fluo-8 calcium fluorescence, orexin A; inhibition, % at 5 µM; 330,000 tested, 0.43% active; AID 434989;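 active means inhibition above its plate's threshold, mean inhibition of all tested compounds on the plate plus 3 SD, cut at about 37% in these data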;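 further: 0% = orexin A challenge wells and 100% = SB-334867-A antagonist wells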
Target sequence (O43613 whole entry, looked up): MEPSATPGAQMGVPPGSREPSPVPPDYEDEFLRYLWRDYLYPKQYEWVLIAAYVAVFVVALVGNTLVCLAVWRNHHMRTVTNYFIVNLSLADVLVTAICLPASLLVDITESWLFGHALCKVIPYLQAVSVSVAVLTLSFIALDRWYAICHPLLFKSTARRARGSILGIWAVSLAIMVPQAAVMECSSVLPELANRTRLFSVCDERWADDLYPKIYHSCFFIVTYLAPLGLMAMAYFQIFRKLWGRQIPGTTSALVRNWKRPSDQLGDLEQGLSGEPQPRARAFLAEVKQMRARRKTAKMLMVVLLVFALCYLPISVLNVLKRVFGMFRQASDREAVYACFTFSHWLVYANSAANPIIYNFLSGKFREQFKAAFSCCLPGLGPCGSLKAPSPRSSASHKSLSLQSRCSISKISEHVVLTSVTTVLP
CHO parental Ca – signal in parental CHO cells, OX1R antagonist counter-screen. parental CHO-K1, ATP-induced calcium, Fluo-8 fluorescence. 330,000 tested, 0.63% active. inhibition, % at 5.6 µM;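 active means inhibition above that plate's mean sample inhibition plus 3 SD, cut at about 26% in these data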;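 further: 0% = ATP-challenged DMSO wells and 100% = DMSO wells without ATP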
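Measured by: calcium-sensitive Fluo-8 fluorescence / Test system: CHO parental line / Controls: ATP-challenged DMSO wells low, unchallenged DMSO wells high / Measure: % inhibition / Compound: single nominal dose of 5.6 µM per compound / Replicates: single well per compound, no replicates / Reagent: ATP as calcium-mobilizing challenge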
OX1R antag-2 – antagonists of human orexin 1 receptor (OX1R). O43613. OX1R-expressing cells, FRET antagonist read-out. inhibition, % at 6.6 µM. 330,000 tested, 1.8% active; in the data active means inhibition mostly above about 38%, no sharp cut-off; inactive means mostly below about 40%;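 further: 0% = agonist challenge alone and 100% = reference antagonist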
The depositor's hits bear a star; x = no result given. A selection: hits, their analogues and other compounds. The true share with any hit is near 3.9%.

SMILES	TAAR1 ag	TAAR1 antagonist	OX1R antag-1	CHO parental Ca	OX1R antag-2
CC1CN(C(=O)c2ccccc2C(=O)c2ncc[nH]2)CC(C)O1 (stereo not given)	39.8*	-25.1	-8.4	1.3	4.5
C[C@@H]1O[C@H](C2CCCC2)Cc2[nH]c(=S)[nH]c(=O)c21	2.1	-7.8	x	x	x
C/C(=N/NC(=O)c1ccccc1O)c1ccc(N2C(=O)C3CCCCC3C2=O)cc1 (stereo not given)	5.3	0.4	-0.2	-2.6	13.2
Nc1nnnn1/N=C\c1ccc(Cl)c([N+](=O)[O-])c1	-0.2	-0.7	7.0	8.8	65.0*
COc1ccc(-c2cc(NC=O)c3ncc(-c4ccc(C(C)=O)cc4)n3c2)cn1	9.3	52.7*	x	x	x
COCCCNC(=O)[C@@H](Cc1ccccc1)NC(=O)[C@H]1O[C@@H](n2ccc(=O)[nH]c2=O)[C@H](O)[C@@H]1O	0.5	-6.4	x	x	x
CCCC#C/C(CCC)=C1\c2ccccc2C(=O)N1c1ccccc1	-0.6	-19.1	x	x	x
CCC(=O)C1CCCN(C(=O)CCc2nnc(-c3ccc4c(c3)OCO4)o2)C1 (stereo not given)	0.8	-8.3	-10.3	-7.7	11.6
COc1cccc2c1C(=O)c1c(O)c3c(c(O)c1C2=O)C[C@@](O)(C(C)=O)C[C@@H]3O[C@H]1C[C@H](N)[C@H](O)[C@H](C)O1	14.1	-2.5	x	x	x
CC(=O)c1ccc(NC(=O)COC(=O)/C=C/c2cccs2)cc1	12.1	18.8	26.2	-15.8	50.2*
CC(C)NC(=O)C1(C)Cc2c(-c3ccc(N(C)C)cc3)ccnc2O1 (stereo not given)	12.9	-32.2	x	x	x
O=c1c2cc(F)ccc2sn1-c1ccccc1Cl	32.2	-14.1	x	x	x
CCCCN1C(=O)/C(=C/C=C2\Oc3ccccc3N2CC)SC1=S	180.1*	89.7*	x	x	x
COc1ccc(C)cc1NC(=O)C(=O)NNC(=O)COc1ccc(Cl)cc1	11.4	-15.6	28.5	35.5*	18.8
O=C(c1ccc(N2CCN(C(=O)c3ccccc3Br)CC2)cc1)c1cccc(F)c1	7.7	44.8	8.0	13.5	34.3
NC(CCCCc1ccccc1)c1cccc2ccccc12 (stereo not given)	x	x	-5.8	-6.1	0.8
COCc1[nH]nc2c1C(c1ccccc1)NC2=O (stereo not given)	1.3	-28.7	x	x	x
COc1cccc(-c2cccc(-c3nc(C(=O)NCCCN4CCOCC4)cc4c3[C@H](CCO)N(S(=O)C(C)(C)C)C4)c2)c1 (stereo not given in full)	21.2	52.0*	x	x	x
COc1ccc(OC)c(-c2nn(-c3ccccc3)cc2C(=O)N2CCc3ccccc3C2)c1	1.4	22.1	4.2	-29.3	12.6
CC(=O)c1ccc(NC(=O)Nc2ccc([N+](=O)[O-])cc2)cc1	2.3	-6.9	16.6	35.0*	28.9
COC(=O)c1ccc(CNC(=O)COC(=O)Cc2ccsc2)cc1	2.1	3.3	-6.0	-8.3	24.8
CCOC(=O)c1nnn(-c2nonc2N)c1CN1CCc2ccccc2C1	40.1*	7.0	-12.7	-10.2	14.8
CC1Oc2ccccc2N(CC(=O)NCC2CCCO2)C1=O (stereo not given)	1.6	9.1	-14.3	-5.5	1.8
COC(=O)C1=C(C)N(CCc2ccc(OC)cc2)C(=O)C1	16.2	51.8*	-18.3	-19.0	6.3
COc1ccccc1Nc1nc(N)nc(CN2CCOCC2)n1	2.6	0.1	-1.5	-6.6	8.0
SMILES	TAAR1 ag	TAAR1 antagonist	OX1R antag-1	CHO parental Ca	OX1R antag-2
COC(=O)C1=C(C)NC(=S)NC1c1ccc(-c2cc(Cl)ccc2Cl)o1 (stereo not given)	5.5	-30.3	-14.7	-0.9	55.5*
O=C(CCCN1CCN(c2ccccc2)CC1)c1ccc(F)cc1	1.0	-33.3	x	x	x
Oc1c(C=Nc2ccccc2)sc(=S)n1Cc1ccccc1	1.4	40.9	-14.8	-4.0	40.4
Cc1cc(C2(c3ccc(O)c(C)c3)C(=O)Nc3ccccc32)ccc1O	22.7	25.5	17.5	43.0*	13.5
O=C(COC(=O)C1CCN(S(=O)(=O)c2ccc(Cl)c(C(F)(F)F)c2)CC1)NCc1ccco1	1.3	8.0	-19.2	41.6*	18.0
O=C(Nc1ncccn1)c1ccc([N+](=O)[O-])o1	7.8	0.3	1.0	-13.6	41.1*
CCN(C(=O)COC(=O)CCCN1C(=O)c2cccc3cccc(c23)C1=O)C1CCS(=O)(=O)C1 (stereo not given)	0.0	-13.6	-19.3	-8.7	52.8*
COc1cc2c(C#CCCO)c(-c3ccsc3)oc(=O)c2cc1OC	8.1	31.5	-6.3	-17.1	61.4*
CCN1CC2=C(OC(N)=C(C#N)C2c2cccs2)/C(=C/c2cccs2)C1 (stereo not given)	17.6	34.4	-19.6	-29.9	15.4
N#CCCN(C(=O)COC(=O)c1ccc(Cl)nc1)c1ccc2c(c1)OCCO2	1.7	-13.8	x	x	x
Nc1c(Cl)ncnc1N/N=C/c1ccncc1	5.5	-3.1	0.4	-5.2	33.7
CC(=O)c1c(C)[nH]c(C(=O)OCC(=O)Nc2cccc(S(=O)(=O)N3CCCC3)c2)c1C	14.5	49.6*	39.1*	28.7	13.3
COC(=O)C1=C(C)N(Cc2ccccc2C(F)(F)F)C(=NCc2ccccc2)NC1c1cccc(F)c1 (stereo not given)	6.1	-12.3	x	x	x
COc1ccc(CCC(=O)OCC(=O)Nc2sccc2C(N)=O)cc1OC	16.0	33.8	46.2*	46.7*	36.3*
NC(=O)c1ncn([C@@H]2O[C@H](C(=O)N[C@H](Cc3ccccc3)C(=O)N3CCN(CC(=O)Nc4ccccn4)CC3)[C@@H](O)[C@H]2O)n1	1.2	-2.1	x	x	x
Cc1noc(C)c1S(=O)(=O)Nc1ccc(C(=O)N2CCN(c3cccc(Cl)c3)CC2)cc1	8.7	38.3	56.5*	33.2*	25.7
CCc1nnc(NC(=O)CSc2nnc(-c3ccccc3O)n2CC)s1	13.2	5.3	-25.8	-13.0	11.1
COc1cccc(-c2cnc3c(NC=O)cc(-c4ccc(N(C)C)cc4)cn23)c1	2.5	-13.9	x	x	x
COc1cccc(C2=NOC(C(=O)NCc3ccccn3)C2)c1 (stereo not given)	45.1*	-21.5	-5.9	-6.4	5.0
Nc1cc(N)cc(C(=O)c2ccccc2)c1	0.5	-13.3	x	x	x
COc1ccc(-c2csc(C(C)(NC(C)=O)c3ccccc3)n2)cn1 (stereo not given)	5.8	-6.0	x	x	x
COc1ccccc1-c1c(C(F)(F)F)oc2cc(OC(=O)c3ccc([N+](=O)[O-])cc3)ccc2c1=O	3.2	-3.0	-2.6	-13.4	72.5*
